The list is not random: actives were taken first. Their share in the collection is about 1.9%.
Rin1 Abl inh: inhibitors of Rin1-Abl protein binding, primary screen, biochemical, TR-FRET | Tyrosine-protein kinase ABL1 (Homo sapiens) + Ras and Rab interactor 1 (Homo sapiens), … | inhibition, % at 7.35 µM | 360,000 compounds, 0.4% hits; in the data active means inhibition above about 5%, passing the limit was not always enough
Target sequence (P00519 whole entry, looked up): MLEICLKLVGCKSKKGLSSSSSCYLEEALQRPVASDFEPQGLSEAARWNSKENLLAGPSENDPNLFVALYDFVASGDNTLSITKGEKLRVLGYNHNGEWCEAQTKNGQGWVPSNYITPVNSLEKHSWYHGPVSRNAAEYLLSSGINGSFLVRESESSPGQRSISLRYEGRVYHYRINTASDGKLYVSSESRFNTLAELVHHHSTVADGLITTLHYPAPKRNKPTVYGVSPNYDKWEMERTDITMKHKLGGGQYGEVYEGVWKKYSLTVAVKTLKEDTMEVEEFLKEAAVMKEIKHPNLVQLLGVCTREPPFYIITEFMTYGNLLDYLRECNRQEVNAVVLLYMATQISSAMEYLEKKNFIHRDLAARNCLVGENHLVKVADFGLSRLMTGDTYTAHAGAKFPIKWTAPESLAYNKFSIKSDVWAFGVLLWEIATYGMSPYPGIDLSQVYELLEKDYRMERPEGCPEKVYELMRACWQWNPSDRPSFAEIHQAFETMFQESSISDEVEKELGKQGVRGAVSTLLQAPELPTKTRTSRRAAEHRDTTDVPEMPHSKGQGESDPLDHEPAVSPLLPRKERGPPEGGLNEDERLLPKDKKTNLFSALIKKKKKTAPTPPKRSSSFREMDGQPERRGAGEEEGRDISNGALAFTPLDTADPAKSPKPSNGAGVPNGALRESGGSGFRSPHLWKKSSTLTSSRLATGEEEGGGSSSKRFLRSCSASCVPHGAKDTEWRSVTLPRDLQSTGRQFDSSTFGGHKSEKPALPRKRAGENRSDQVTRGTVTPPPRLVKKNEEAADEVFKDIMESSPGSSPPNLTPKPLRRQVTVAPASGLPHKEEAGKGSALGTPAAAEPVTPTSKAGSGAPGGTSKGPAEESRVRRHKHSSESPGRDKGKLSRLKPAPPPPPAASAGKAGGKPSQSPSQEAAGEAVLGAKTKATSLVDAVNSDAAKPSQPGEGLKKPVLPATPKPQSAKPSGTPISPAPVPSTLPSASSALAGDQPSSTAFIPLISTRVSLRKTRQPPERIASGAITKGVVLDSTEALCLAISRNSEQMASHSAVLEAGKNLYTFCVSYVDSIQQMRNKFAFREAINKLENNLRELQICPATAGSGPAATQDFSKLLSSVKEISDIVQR
Target sequence (Q13671 whole entry, looked up): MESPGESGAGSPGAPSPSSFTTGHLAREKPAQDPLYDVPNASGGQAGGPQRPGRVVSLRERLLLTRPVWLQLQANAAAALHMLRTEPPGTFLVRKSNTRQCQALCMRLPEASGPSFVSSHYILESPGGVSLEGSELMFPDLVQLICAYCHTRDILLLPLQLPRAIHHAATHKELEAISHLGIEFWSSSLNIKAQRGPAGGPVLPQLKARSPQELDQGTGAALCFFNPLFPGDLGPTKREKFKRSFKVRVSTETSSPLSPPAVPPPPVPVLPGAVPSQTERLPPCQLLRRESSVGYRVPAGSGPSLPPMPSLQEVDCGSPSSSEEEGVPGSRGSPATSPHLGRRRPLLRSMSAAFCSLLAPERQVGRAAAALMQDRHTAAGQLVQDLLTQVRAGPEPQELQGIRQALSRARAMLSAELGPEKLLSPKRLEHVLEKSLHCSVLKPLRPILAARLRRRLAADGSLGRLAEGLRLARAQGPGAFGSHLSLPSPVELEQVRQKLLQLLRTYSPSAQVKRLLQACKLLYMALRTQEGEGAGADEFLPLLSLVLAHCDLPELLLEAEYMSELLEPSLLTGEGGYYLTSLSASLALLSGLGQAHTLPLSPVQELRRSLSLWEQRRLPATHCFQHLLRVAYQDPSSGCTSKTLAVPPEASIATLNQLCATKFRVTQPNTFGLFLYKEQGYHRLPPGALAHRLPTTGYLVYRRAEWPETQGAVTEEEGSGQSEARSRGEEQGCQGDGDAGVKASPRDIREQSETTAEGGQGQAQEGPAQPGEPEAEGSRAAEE
Xi reactivation: activators of inactive X chromosome reactivation, primary screen, imaging, XiGFP fibroblasts, GFP high-content imaging, set 2; 360,000 compounds, 0.055% hits; AID 743238, 2013; XiGFP mouse fibroblasts, % GFP-positive cells imaging, 3 d; cells co-treated with 5-aza-dC sensitizer; scaled so ellipticine positive control = 100%; activation, % at 7.58 µM;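 active means mean normalized replicate activation at least 10% and every replicate at or above 10%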;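 further: 0% = median of on-plate neutral control wells and 100% = ellipticine 6 µM median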
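System: 68-5-11 XiGFP fibroblast line; Timing: 3 days compound exposure; Compound dosing: one concentration, pinned; Benchmarks: positive control ellipticine, 6 µM final; Buffer or medium: DMEM containing 5-aza-dC.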
NadD inh: inhibitors of S. aureus NadD, primary screen, biochemical, colorimetric, uHTS | purified NadD enzyme, colorimetric absorbance read-out | 360,000 compounds, 0.78% hits | AID 602399, 2012 | inhibition, % at 20 µM; in the data active means inhibition above about 26%
Rpn11 block: Rpn11 (PSMD14) deubiquitinase inhibitors, primary screen, biochemical, fluorescence polarization, uHTS; 26S proteasome non-ATPase regulatory subunit 14 (Homo sapiens), O00487; human 26S proteasome, Ub4-pepOG fluorescence polarization; 20S core pre-blocked with epoxomicin; inhibition, % at 20 µM; 360,000 compounds, 0.59% hits;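 active means inhibition at 20 µM, scaled to each plate's controls, above about 33%, limit read from the data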
ABHD5 PLIN5 PPI: ABHD5-PLIN5 interaction inhibitors, primary screen, cell lysate, split luciferase complementation, luminescence; Perilipin-5 (Homo sapiens) + 1-acylglycerol-3-phosphate O-acyltransferase ABHD5 (Homo …; Split G. princeps luciferase complementation, 4 h; inhibition, % at 4 µM; 360,000 compounds, 0.78% hits;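 active means inhibition above the mean inhibition across every tested compound plus 3 SD, cut at about 22% in these data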;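 further: 0% = DMSO only wells and the 100% control is not disclosed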
Rpn11 inh conf: Rpn11 (PSMD14) deubiquitinase inhibitors, confirmation, biochemical, fluorescence polarization, single concentration. 1,900 compounds, 29% hits. purified human 26S proteasome, Ub4-pepOG fluorescence polarization; proteasome pretreated with epoxomicin. inhibition, % at 20 µM. shares compounds with Rpn11 block
MMP-2 counter: MMP-2 enzyme inhibition, confirmation, counter-screen for RPN11 inhibitor project, biochemical, fluorescence, single concentration | shares compounds with Rpn11 block | inhibition, % at 20 µM | AID 602330, 2012 | 1,900 compounds, 4% hits | recombinant MMP-2, FRET peptide cleavage fluorescence;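 further: human MMP-2 activated beforehand with APMA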
Thrombin FP: bovine thrombin protease inhibition, confirmation, counter-screen for Rpn11 inhibitor project, biochemical, fluorescence polarization, single concentration; shares compounds with Rpn11 block; bovine thrombin cleavage of Ub4-pepOG; inhibition, % at 20 µM; AID 602333, 2012; 1,900 compounds, 13% hits;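 active means mean inhibition at least 40% at 20 µM, or signal 3 deviations below plate average, so some actives read negative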;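 further: plate controls were thrombin with DMSO for no effect and buffer wells lacking thrombin for full effect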
Active calls of the source: *; . = not tested or not shown; + = active, no number; ! = not confirmed by another sample. Unless noted, no stated cut-off is given here; in the data, active means inhibition above about 40%; inactive means the rest.

SMILES | Rin1 Abl inh | Xi reactivation | NadD inh | Rpn11 block | ABHD5 PLIN5 PPI | Rpn11 inh conf | MMP-2 counter | Thrombin FP
Cn1c(=O)c2c(nc(N/N=C/c3c(O)n(C4CCCCC4)c(=S)[nH]c3=O)n2C)n(C)c1=O | -2 | 0 | 2 | 42* | -2 | 19 | 20 | -1
Cc1ccc(-n2c(O)c(/C=N/N3CCCCC3c3cccnc3)c(=O)[nH]c2=S)cc1 (stereo not given) | 1 | 0 | 4 | 55* | 6 | 52* | -14 | 40
COC(=O)[C@@H]1[C@@H](CO)[C@@H]2Cn3c(ccc(-c4ccc(F)cc4)c3=O)[C@H]1N2Cc1ccccc1 | . | 1 | . | . | . | . | . | .
C=CCn1c(O)c(/C=C2\C=Nc3ccccc32)c(=O)[nH]c1=O | 1 | 0 | 1 | 60* | 12 | 14 | -5 | 10
Clc1ccc(C(c2ccc(Cl)cc2)n2cc[n+](CC(OCc3ccc(Cl)cc3Cl)c3ccc(Cl)cc3Cl)c2)cc1 (stereo not given) | -1 | 0 | 80* | 105* | -4 | . | . | .
CCN1[C@@H]2c3ccc(-c4cccc(C(=O)N(C)C)c4)c(=O)n3C[C@H]1[C@H](CO)[C@H]2C(=O)OC | . | 0 | . | . | . | . | . | .
COc1ccc(N2C(=O)/C(=C/c3ccc(C)o3)C(=O)NC2=S)cc1 | 1 | 0 | 24 | 71* | 9 | 61* | 56* | 63*
CC1Oc2cc3c(-c4c(O)cc(O)c5c(O)c6c(cc45)OC(C)C(C)C6=O)c(O)cc(O)c3c(O)c2C(=O)C1C (stereo not given) | 10 | . | 36* | 23 | 3 | . | . | .
COc1ccc(OC)c(-n2c(O)c(C=Nc3c(C)n(C)n(-c4ccccc4)c3=O)c(=O)[nH]c2=S)c1 | 2 | 0 | 10 | 66* | 0 | 41* | 4 | 16
O=C(O)[C@@H]1[C@@H](CO)[C@@H]2Cn3c(ccc(-c4ccncc4)c3=O)[C@H]1N2C(=O)C1CC1 | . | 0 | . | . | . | . | . | .
COc1ccc(-c2ccc([C@@H]3[C@H](CO)N4CCCCN(C(=O)Cc5ccccc5)C[C@@H]34)cc2)cc1 | . | 0 | . | . | . | . | . | .
Cc1cccc(N2C(=O)CC(=O)NC2=O)c1 | -1 | . | 1 | 2 | 15 | . | . | .
CC=Cc1ccc2n(c1=O)C[C@H]1[C@H](CO)[C@@H](C(=O)OC)[C@@H]2N1CC1CCOCC1 (mixture of isomers) | . | 0 | . | . | . | . | . | .
CCC(C)N1C(=O)/C(=C\c2cc3c4c(c2)CCCN4CCC3)C(=O)NC1=S (stereo not given) | -3 | 0 | 28 | 34 | -11 | . | . | .
Cc1cc(/C=C2\C(=O)NC(=O)N(c3ccc(Cl)cc3)C2=O)c(C)n1-c1sc2c(c1C#N)CCCC2 | -3 | 0 | 47* | 50* | 10 | 36 | -16 | 24
Cc1cc(C=C2C(=O)N(C)C(=S)N(C)C2=O)c(C)n1C1CCCCC1 | 1 | . | 21 | 50* | 5 | -2 | -27 | 14
CCC(C)N1C(=O)/C(=C\c2ccc(N3CCCCCC3)cc2)C(=O)NC1=S (stereo not given) | -1 | 0 | 29 | 60* | -8 | 3 | 9 | 0
Cc1ccc(C[n+]2c(-c3ccc(C)cc3)cc(-c3ccc(C)cc3)cc2-c2ccc(C)cc2)cc1 | -2 | . | 9 | -13 | 38* | . | . | .
NC(N)=N/N=C/c1ccc(N(c2ccccc2)c2ccccc2)cc1 | -5 | 0 | 13 | 91* | -16 | 71* | -8 | 0
COC(=O)[C@@H]1[C@@H](CO)[C@@H]2Cn3c(ccc(-c4ccccc4F)c3=O)[C@H]1N2Cc1ccncc1 | . | 1 | . | . | . | . | . | .
OC[C@H]1Nc2ccc(C#Cc3cccnc3)cc2[C@H]2NCC[C@H]21 | . | 0 | . | . | . | . | . | .
O=C(O)CCn1cc(C=C2C(=O)NC(=O)NC2=O)c(-c2cc3ccccc3oc2=O)n1 | 3 | 0 | 5 | -5 | 22* | . | . | .
O=C(c1ccccc1)C(CN1CCCC1)c1ccccc1 (stereo not given) | 1 | 1 | -1 | -3 | 17 | . | . | .
CCCN1[C@@H]2c3cccc(=O)n3C[C@H]1[C@H](CO)[C@H]2C(=O)N(C)C | . | 1 | . | . | . | . | . | .
C=C1C(=O)O[C@H]2C[C@@H](C)[C@@H]3C=CC(=O)[C@@]3(C)C[C@H]12 | . | 0 | . | . | . | . | . | .
SMILES | Rin1 Abl inh | Xi reactivation | NadD inh | Rpn11 block | ABHD5 PLIN5 PPI | Rpn11 inh conf | MMP-2 counter | Thrombin FP
COc1ccc(-c2ccc3n(c2=O)C[C@H]2[C@H](CO)[C@@H](C(=O)O)[C@@H]3N2C(=O)c2ccccc2F)cc1 | . | 0 | . | . | . | . | . | .
COc1cccc(-c2ccc([C@@H]3[C@H](CO)N4CCCCN(C(=O)Cc5ccncc5)C[C@@H]34)cc2)c1 | . | 0 | . | . | . | . | . | .
CN1C(=O)C(=Cc2ccc(Sc3ccccc3)o2)C(=O)N(C)C1=O | 5 | 0 | 12 | 63* | 10 | -31 | -42 | -33
O=C(Cn1cc(C=C2C(=O)NC(=O)NC2=O)c2ccccc21)NCC1CCCO1 (stereo not given) | -2 | 0 | 1 | -2 | 19 | . | . | .
NS(=O)(=O)c1ccc(N=Cc2c(O)n(C3CCCCC3)c(=O)n(C3CCCCC3)c2=O)cc1 | -1 | . | 21 | 72* | -8 | 22 | -20 | 18
CC(C)c1ccc(N2C(=O)NC(=O)/C(=C/c3cnc(-c4ccccc4)nc3)C2=O)cc1 | -1 | 0 | 8 | 11 | 12 | . | . | .
CN(C)CCCN=Cc1c(O)n(CCc2ccccc2)c(=O)[nH]c1=O | 1 | . | 0 | 41* | 1 | 79* | 7 | 62*
CN(C)c1ccc(/C=C/C=C2/C(=O)NC(=O)N(c3ccccc3)C2=O)cc1 | -9 | 0 | 24 | 95* | -1 | 65* | -22 | 34
COc1ccc(-n2c(/C=C/c3ccc(O)c(O)c3)nc3ccccc3c2=O)cc1 | 2 | 0 | 8 | 120* | 1 | 72* | 3 | 53*
COCCCn1c(N)c(C(=O)OCCOC)c2nc3ccccc3nc21 | 0 | . | -4 | -3 | -20 | . | . | .

Screening results: PubChem BioAssay, several laboratories
